High-throughput results deposited in PubChem BioAssay by several laboratories.
This is a sample that favours compounds with a hit; in the whole collection about 1.9% have one here.
p-CIP stab down = p/CIP-EGFP fusion destabilizers, primary screen, fluorescence, F442A cells; Q05BA5; 16 h; decrease of EGFP signal, % at 10 µM; 290,000 tested, 0.01% active; AID 1984, 2009;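 active means EGFP signal decrease of at least 30% at 10 µM or well 3 SD below plate mean, unless failing retest; inactive means the rest, including hits failing retest or dose response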
NS3 helicase inh = inhibitors of HCV NS3 helicase, primary screen, biochemical, Cy5 molecular beacon fluorescence; inhibition, % at 10.9 µM; 290,000 tested, 0.56% active; Hepatitis C virus NS3 helicase; NS3 helicase DNA unwinding;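 active means inhibition above the mean of all tested compounds plus 3 SD, set per campaign, cut at about 35% in these data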;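 further: 0% = DMSO wells and 100% = thioflavine S control wells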
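test system = hepatitis C virus NS3 helicase domain fragment enzyme | reagent = annealed dual-labelled DNA beacon duplex, ATP-started | times = 1 h at 25 °C | detection = Cy5 fluorescence, 0 and 60 min reads | read-out basis = percent inhibition from t60/t0 fluorescence ratio | control set = DMSO and thioflavine S | replication = one well per compound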
DNA FID counter = compounds displacing fluorescent DNA intercalator, primary screen, artefact control for HCV NS3 helicase inhibitor project, biochemical, FID fluorescence; DNA fluorescent intercalator displacement; inhibition, % at 7.9 µM; 290,000 tested, 0.17% active; AID 1845, 2009; in the data active means inhibition above about 37%;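 further: 0% = vehicle and 100% = reference compound; higher means more ethidium bromide displaced from hairpin DNA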
core dimer inh = inhibitors of HCV core protein dimerization, primary screen, biochemical, TR-FRET, high-throughput. TR-FRET GST/Flag-core106 dimerization, 1536-well. inhibition, % at 5 µM. 300,000 tested, 0.33% active;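 active means inhibition above the mean of all tested compounds plus 3 SD, set per screening campaign, cut at about 45% in these data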
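System: GST-tagged and Flag-tagged HCV core protein residues 1-106 / Input: core106 proteins, GST 13.5 nM and Flag 17 nM / Buffer or medium: KF-containing HEPES buffer, pH 7.45, DTT, CHAPS, BSA / Probe or stimulus: Eu-anti-GST and XL665-anti-Flag labelled anti-tag antibodies / Schedule: 4 h, 22.5 °C incubation / Technique: TR-FRET 671 and 617 nm emission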
GPR7 antag = GPR7 receptor antagonists, primary screen, cell-based, fluorescence, single concentration | GPR7-expressing cells, fluorescence antagonist assay | inhibition, % at 4.4 µM | AID 1861, 2009 | 290,000 tested, 1.1% active; in the data active means inhibition above about 16%, passing the limit was not always enough;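 further: cells stimulated with the agonist NPW; 0% = agonist with vehicle and 100% = vehicle without agonist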
Target sequence (P48145 whole entry, looked up): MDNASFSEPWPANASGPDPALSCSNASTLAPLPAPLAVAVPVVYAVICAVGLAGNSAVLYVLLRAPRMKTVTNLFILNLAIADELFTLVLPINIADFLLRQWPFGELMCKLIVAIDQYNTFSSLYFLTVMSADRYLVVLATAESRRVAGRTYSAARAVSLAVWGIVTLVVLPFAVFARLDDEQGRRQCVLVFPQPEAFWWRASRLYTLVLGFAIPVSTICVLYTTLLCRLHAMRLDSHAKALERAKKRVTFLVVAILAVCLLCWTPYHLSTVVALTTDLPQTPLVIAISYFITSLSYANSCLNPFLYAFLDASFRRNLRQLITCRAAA
GPR7 antag conf = GPR7 receptor antagonists, confirmation, cell-based, fluorescence, single concentration; GPR7-expressing cells, calcium fluorescence antagonist mode; 2,400 tested, 52% active; inhibition, % at 4.4 µM; shares compounds with GPR7 antag; in the data active means inhibition above about 24%;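 further: stimulated with the GPR7 agonist NPW; 0% = agonist plus vehicle and 100% = vehicle alone without agonist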
MCHR1 antag = MCHR1 antagonists in cells, counter-screen for GPR7 antagonist project, cell-based, fluorescence, human; shares compounds with GPR7 antag; MCHR1-expressing cells, fluorescence antagonist assay; inhibition, % at 4.4 µM; 2,400 tested, 62% active; in the data active means inhibition above about 22%;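 further: 0% = vehicle with agonist and 100% = vehicle without agonist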
* marks the source's active call; other numbers are inactive results; nt = not tested or not shown.

SMILES	p-CIP stab down	NS3 helicase inh	DNA FID counter	core dimer inh	GPR7 antag	GPR7 antag conf	MCHR1 antag
Cc1cc(C)cc(N(CCC#N)C(=O)COC(=O)c2ccc(OCc3c(C)noc3C)cc2)c1	nt	nt	nt	6.0	nt	nt	nt
CC(=O)c1ccc(N2CCN(C(=O)c3cc(-c4ccncc4)nc4ccc(Cl)cc34)CC2)cc1	16.4	-3.4	-13.8	6.2	-10.1	nt	nt
CC(=O)Nc1ccc(C(=O)/C=C/c2ccco2)cc1	5.1	20.4	-10.4	3.6	-4.5	nt	nt
Cc1cccc(NC2CCCCC2NS(=O)(=O)c2ccccc2)c1 (configuration not stated)	1.9	-16.7	-8.0	nt	-4.8	nt	nt
O=C(CCNS(=O)(=O)c1ccc(Br)s1)Nc1ccc(Cl)cc1	-12.4	-8.8	0.2	3.8	32.0*	31.9*	29.5*
COc1ccc(CSc2nnnn2-c2ccc(C(N)=O)cc2)cc1[N+](=O)[O-]	-12.5	-7.6	3.6	-11.2	36.1*	6.6	38.9*
COc1ccc(N2CCN(C(c3ccccc3OC)c3nnnn3C3CCCC3)CC2)cc1 (configuration not stated)	2.8	1.8	-18.9	nt	3.6	nt	nt
CCN(C(=O)c1cc2c(s1)-c1ccccc1OC2)c1cc(OC)ccc1OC	-8.0	-6.5	-33.7	1.6	31.5*	49.7*	55.5*
CCN(C(=O)COC(=O)Cn1cnc2c1c(=O)n(C)c(=O)n2C)C1CCS(=O)(=O)C1 (configuration not stated)	5.4	-1.8	-2.1	-0.1	28.7*	10.5	11.8
O=C(NCc1cccnc1)c1c(O)c2cccc3c2n(c1=O)CCC3	-7.9	8.4	-13.9	0.8	-14.7	nt	nt
O=C(Nc1ccccc1)Nc1ccno1	2.2	1.9	-0.8	0.6	26.8*	6.5	5.6
N#CCCn1cc(/C=N/O)c(-c2ccc(Cl)cc2)n1	-2.4	8.0	1.1	5.0	4.3	nt	nt
N=c1c(C(=O)NC2CCCCC2)cc2c(=O)n3ccccc3nc2n1Cc1ccco1	-12.4	2.3	-21.1	13.4	-1.4	nt	nt
COc1ccc(N2CCN(c3oc(COc4ccc(Cl)cc4Cl)nc3C#N)CC2)cc1	-6.0	-6.4	-4.7	10.5	40.7*	53.8*	34.9*
Cc1ccc(C(=O)Nc2ccsc2C(=O)O)cc1	-3.4	17.3	-5.5	-6.5	4.8	nt	nt
COC(=O)C(/C=N/OCc1ccc([N+](=O)[O-])cc1)NC(=O)c1cccc(Cl)c1 (configuration not stated)	-7.5	9.4	-2.5	-2.1	38.0*	65.3*	49.9*
Cc1nc2ccc(S(=O)(=O)Nc3ccccc3C)cc2s1	-33.7	7.7	-14.4	-2.1	25.2*	9.0	35.0*
O=C(NC1CCCCC1)c1nn2c(C(F)(F)F)cc(-c3ccco3)nc2c1Br	-13.0	2.5	-5.5	20.0	-5.7	nt	nt
CC1CCC(C(C)C)C(OC(=O)COC(=O)c2ccc(N)cc2)C1 (configuration not stated)	-10.6	-1.2	-21.5	2.6	-16.3	nt	nt
O=C(NCC1CCN(Cc2ccc(F)cc2)CC1)Nc1cc(F)ccc1F	-5.4	28.6	9.7	-2.3	21.5	nt	nt
O=S(=O)(Cc1ccc(Cl)cc1)NCc1cccnc1	-5.0	7.2	1.1	-0.1	24.6*	-3.6	-2.6
N=c1c(C(=O)NC2CCCCC2)cc2c(=O)n3ccccc3nc2n1CCc1ccccc1	-6.9	-5.8	-6.9	-3.5	31.8*	39.2*	24.5*
CCC[C@@H](CNC)NC[C@H](Cc1ccccc1)NCCCCc1ccccc1	-7.8	-71.3	29.1	-15.7	41.1*	51.0*	71.3*
O=C(c1ccco1)N1CCN(S(=O)(=O)c2ccc(Br)s2)CC1	-7.9	9.7	-6.3	-3.8	46.8*	8.8	-1.1
CC(NCc1ccc(-c2ccccc2)cc1)C(O)c1ccccc1 (configuration not stated)	5.1	-69.4	31.6	-8.6	30.9*	25.0*	51.1*
SMILES	p-CIP stab down	NS3 helicase inh	DNA FID counter	core dimer inh	GPR7 antag	GPR7 antag conf	MCHR1 antag
COc1ccc(S(=O)(=O)N2CC(C)N(C(=O)N3CCOCC3)C2)cc1 (configuration not stated)	0.8	4.8	-12.0	-6.1	21.3	nt	nt
COc1ccc(C2CC(=O)C(C=NCCN3CCOCC3)=C(O)C2)cc1 (configuration not stated)	3.7	14.8	-2.0	-2.8	23.3*	-1.5	5.1
O=C(c1cc2ccccc2cc1O)N1CCN(c2cccc(Cl)c2)CC1	nt	nt	nt	12.7	nt	nt	nt
COc1ccc(CCn2c(-c3cc([N+](=O)[O-])cc([N+](=O)[O-])c3)nc3nc4ccccc4nc32)cc1OC	-13.8	-5.9	0.2	6.0	-2.6	nt	nt
O=C(O)[C@H](Cc1ccccc1)Nc1ccc([N+](=O)[O-])cn1	-17.0	-16.3	-1.6	12.7	5.6	nt	nt
O=C1c2cccc3c([N+](=O)[O-])ccc(c23)C(=O)N1c1ccc(Cl)cn1	-178.7	7.2	2.1	-39.3	32.6*	100.5*	103.7*
CC(C)(C)NC(=O)CN(CCN1CCOCC1)C(=O)CNS(=O)(=O)c1ccccc1	-11.8	7.0	-0.7	-0.1	0.5	nt	nt
O=C(NCCc1c[nH]c2ccccc12)c1ccc([N+](=O)[O-])cc1	7.5	3.6	9.2	-4.1	30.5*	30.2*	25.6*
COc1ccc(C(=O)N/N=C\c2coc3ccc(Cl)cc3c2=O)cc1	-3.3	-1.5	-15.9	-6.5	11.2	nt	nt
O=C(/C=C/c1ccccc1)c1ccc(NC2=NCCCS2)cc1	10.8	-28.3	-0.4	-1.1	8.2	nt	nt
C(=N/n1c2ccccc2c2ccccc21)/c1ccco1	-1.0	4.0	-4.8	-3.2	26.3*	-11.6	10.1
CCOc1ccc(OCCCN(C)C)cc1	-14.8	-3.8	2.6	-1.2	0.7	nt	nt
COc1ccc(-c2nc(-c3ccccc3)c(-c3cc([N+](=O)[O-])ccc3C)[nH]2)cc1O	-9.2	-17.2	4.0	3.5	-2.0	nt	nt
COc1ccc(C(CCNCc2ccc(N(C)C)cc2)C(C)C)cc1 (configuration not stated)	-2.4	-51.4	26.5	-0.8	23.8*	21.9	49.6*
N#Cc1nc(COc2ccc(-c3ccccc3)cc2)oc1NCCCN1CCOCC1	-0.5	-83.4	18.3	-5.6	23.8*	41.0*	56.1*
Cc1nc2ccc(NS(=O)(=O)c3ccc(C)c(C)c3)cc2s1	-11.2	-9.8	-16.8	-5.4	13.1	nt	nt
